Shown are actives, neighbours in structure and some others; about 3.1% of the full set was active somewhere.
Myeloid diff 2 – promotes myeloid progenitor differentiation. ER-HoxA9 myeloid progenitors, lysozyme-GFP differentiation, flow cytometry. calls only at 10 µM. actives 1% (n = 360,000);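 active means normalized GFP-positive differentiation at or above the plate's own cutoff, the solvent-only control mean plus 3 SD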;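 further: cells exposed to compound for four days before flow analysis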
Fh CTSL1 inh – blocks F. hepatica cathepsin L1 in PFM18AAP counter-screen; actives 0.49% (n = 300,000); recombinant F. hepatica cathepsin L1, Z-Leu-Arg-MCA fluorescence; inhibition, % at 5.96 µM; AID 1906;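 active means inhibition above the mean of all tested compounds plus 3 SD, set per screening campaign, cut at about 17% in these data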;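 further: 0% = plate median of test compound wells and 100% = 1 µM Z-Phe-Ala-diazomethylketone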
PP1 counter – blocks human PP1-alpha phosphatase, a PP5 counter-screen; P62136; purified PP1alpha, OMFP fluorescence; inhibition, % at 6.7 µM; actives 0.9% (n = 320,000); AID 2235;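 active means inhibition above the mean inhibition of all tested compounds plus 3 SD, computed separately for each screening campaign, cut at about 15% in these data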
PP5 inh – inhibitors of human protein phosphatase 5 (PP5); inhibition, % at 6.7 µM; AID 1987; purified PP5c, OMFP substrate fluorescence; actives 0.18% (n = 320,000); P53041;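 active means inhibition above the campaign's mean inhibition across all tested compounds plus 3 SD, cut at about 9.5% in these data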;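 further: 0% = DMSO only and 100% = 100 µM cantharidin control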
Target sequence (P53041 whole entry, looked up): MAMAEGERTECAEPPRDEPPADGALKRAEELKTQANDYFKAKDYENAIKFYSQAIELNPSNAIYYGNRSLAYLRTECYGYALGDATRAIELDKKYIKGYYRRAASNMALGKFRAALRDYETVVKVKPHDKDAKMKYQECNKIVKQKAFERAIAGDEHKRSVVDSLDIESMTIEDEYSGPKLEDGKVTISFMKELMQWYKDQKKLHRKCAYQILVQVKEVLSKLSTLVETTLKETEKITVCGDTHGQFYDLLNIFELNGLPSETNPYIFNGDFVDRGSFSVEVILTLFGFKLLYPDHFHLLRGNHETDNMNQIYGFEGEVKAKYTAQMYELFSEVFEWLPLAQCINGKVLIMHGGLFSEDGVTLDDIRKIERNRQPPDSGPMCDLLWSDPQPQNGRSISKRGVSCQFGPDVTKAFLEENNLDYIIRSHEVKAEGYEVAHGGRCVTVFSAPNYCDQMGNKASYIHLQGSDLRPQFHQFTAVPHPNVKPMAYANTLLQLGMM
NadD inh – NadD (S. aureus) enzyme inhibition | purified NadD enzyme, colorimetric absorbance read-out | actives 0.78% (n = 360,000) | inhibition, % at 20 µM; in the data active means inhibition above about 26%
core dimer inh – blocks dimerization of HCV core protein. TR-FRET GST/Flag-core106 dimerization, 1536-well. inhibition, % at 5 µM. actives 0.33% (n = 300,000). AID 1899;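 active means inhibition above the mean of all tested compounds plus 3 SD, set per screening campaign, cut at about 45% in these data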
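test system = GST/Flag-tagged HCV core106 proteins | probe or stimulus = Eu donor and XL665 acceptor anti-tag antibodies | times = compound-protein-antibody incubation 4 h at 22.5 °C | signal = TR-FRET, excitation 340 nm, emission 617 and 671 nm | measure = percent inhibition of core106 dimerization signal | controls = wells lacking GST-core106 and wells with excess unlabelled core106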
NadD inh conf – NadD (S. aureus) inhibition, single concentration confirmation; shares compounds with NadD inh; purified S. aureus NadD, colorimetric enzyme assay; inhibition, % at 20 µM; actives 13% (n = 2,000); in the data active means inhibition mostly above about 42%, no sharp cut-off; inactive means mostly below about 42%
Numbers without * were called inactive; i = inactive; u = inconclusive; x = no result shown; + = active, no number.

SMILES	Myeloid diff 2	Fh CTSL1 inh	PP1 counter	PP5 inh	NadD inh	core dimer inh	NadD inh conf
COc1ccc(C)cc1-n1c(SCC(=O)Nc2cc(C)on2)nc2sc(C)c(C)c2c1=O	i	7	-2	-1	36*	5	35
Cc1nc(N2CCN(S(=O)(=O)c3ccccc3)CC2)c2cc(-c3ccccc3)sc2n1	x	3	-3	1	41*	29	4
Cc1ccc(C(=O)NNC(=O)Cc2nc3nc(C)cc(C)n3n2)cc1	i	4	-1	-1	-2	-11	x
COc1ccc(C)cc1S(=O)(=O)Nc1cccc(-c2ccc(N3CCCCCC3)nn2)c1	i	-1	14	4	31*	17	28
CCOC(=O)c1c(NC(C)=O)sc2c(OCCN(CC)CC)c(Br)ccc12	i	0	-2	-2	-8	-1	x
CCOC1=C2CN(S(=O)(=O)c3ccc(C)cc3)C(c3ccc(CC)cc3)CC2n2c(=O)n(-c3ccccc3)c(=O)n2C1 (stereo not drawn)	i	x	x	x	x	x	x
CCCCCCN1C[C@H](n2cc(COC(=O)c3ccccc3)nn2)[C@@H](O)C[C@@H]1c1ccc(C)cc1	i	x	x	x	4	x	x
CS(=O)(=O)c1ccc(C(=O)Nc2nc(-c3ccco3)c(-c3ccco3)s2)cc1	i	x	x	x	29*	x	7
CCCC1=NN2C(=N)/C(=C\c3ccc(OCCOc4ccc(NC(C)=O)cc4)c(OC)c3)C(=O)N=C2S1	i	4	-2	-2	21	7	x
Cc1ccc2sc(NNC(=O)c3cc(-c4cccs4)nc4ccccc34)nc2c1C	x	-4	2	1	x	32	x
CCCSC1=N/C(=C\c2ccc3c(c2)OCO3)C(=O)S1	i	-1	1	-1	40*	0	-3
O=C(Nc1ccc(C2=NCCN2)cc1)c1ccc(C(=O)Nc2ccc(C3=NCCN3)cc2)c([N+](=O)[O-])c1	i	6	14	1	50*	18	22
Cn1cc(C(=O)c2ccc(Cl)cc2Cl)cc1C(=O)N/N=C(\N)COc1ccc(Cl)cc1	i	-1	16*	3	32*	9	35
COc1ccc(N2CCN(C(=O)c3ccc4c(c3)CCN4S(C)(=O)=O)CC2)cc1	i	x	x	x	-1	x	x
C/C(=N\Nc1nc(-c2cc(C)ccc2C)cs1)c1cc2c(ccc3ccccc32)oc1=O	i	-1	9	0	48*	61*	4
Nc1ccccc1S(=O)(=O)NCCCCc1ccccc1	i	-3	2	4	-4	-2	x
Cc1nnc(-c2ccco2)c2cn(-c3cccc(Br)c3)nc12	i	4	1	2	37*	28	6
Cc1sc2ncnc(N3CCC(C(=O)Nc4sc5c(c4C(N)=O)CCC(C)C5)CC3)c2c1C (stereo not drawn)	i	x	-3	2	31*	x	11
CCOC(=O)c1c(NC(=O)Cn2nc(C(=O)O)c3ccccc3c2=O)sc2c1CCC(C)C2 (stereo not drawn)	i	-8	-4	0	33*	9	12
CNC(=S)NC1CC2CCCC(C1)N2Cc1ccco1 (stereo not drawn)	i	3	-4	0	-2	1	x
Cc1c(C(=O)OC/C(O)=C(\C#N)c2nc3ccccc3[nH]2)oc2ccc(Br)cc12	i	-3	-2	-1	43*	8	4
COc1cc(OC)c(N(C)S(=O)(=O)c2cccc(C(=O)Nc3nnc(C4CC4)s3)c2)cc1Cl	i	5	-5	-2	32*	16	6
CN1CCc2c(sc(NC(=O)C3CCN(S(=O)(=O)c4cccs4)CC3)c2C(N)=O)C1	i	9	0	3	-1	-3	x
Cc1ccc2nc(/C(C#N)=C/c3ccc(-c4cccc([N+](=O)[O-])c4)o3)[nH]c2c1	+	2	5	5	32*	2	9
COc1cc(C#Cc2c(-c3cncn3C)n(C)c3ccc(-c4cnc(N5CCOCC5)nc4)cc23)cc(OC)c1	u	x	x	x	45*	x	19
SMILES	Myeloid diff 2	Fh CTSL1 inh	PP1 counter	PP5 inh	NadD inh	core dimer inh	NadD inh conf
O=S(=O)(/N=C/c1ccccc1O)c1cccs1	i	-2	-4	0	-4	-6	x
COc1ccc(NC(=S)Nc2ccc3nc(C)c(C)nc3c2)cc1	i	1	-3	1	7	2	x
O=C(NCC(=O)N1CCN(Cc2ccccc2)CC1)c1cc(Cl)cc([N+](=O)[O-])c1	i	x	x	x	3	x	x
O=C(O)C(Nc1nc(C(F)(F)F)nc2ccccc12)c1ccccc1 (stereo not drawn)	i	-1	-2	1	-1	2	x
COc1ccc(/C=C/C(=O)OCC(=O)NC(C)CCc2ccccc2)cc1OC (stereo not drawn)	i	x	x	x	3	x	x
CCC(=O)N[C@@H]1CC[C@@H](CCNC(=O)Nc2ccc(F)cc2)O[C@@H]1CO	i	x	x	x	x	x	x
Cc1ccc(C(=O)OCC(=O)NC2CCCCC2)cc1S(=O)(=O)N1CCCCC1	i	x	-4	2	-6	x	x
Cc1cccn2c(=O)c(/C=C(\C#N)S(=O)(=O)c3ccccc3)c(N3CCN(c4ccccc4)CC3)nc12	i	0	-4	0	43*	41	1
CCOc1ccc(/C=N/Nc2cc(C)nc(N3CCOCC3)n2)cc1	i	0	0	1	-1	0	x
Cn1nc(C#N)c(=O)[nH]c1=O	i	x	x	x	-4	x	x
O=S(c1ccccc1O)S(=O)c1ccccc1O (stereo not drawn)	i	x	x	x	39*	x	68*
CCN(CC)S(=O)(=O)c1ccc(Cl)c(NC(=S)NC(=O)C2CCCC2)c1	i	x	10	5	0	x	x
Cc1ccc(S(=O)(=O)N2CCCCC2)cc1NC(=O)CCc1nc2ccccc2c(=O)[nH]1	i	-6	-6	0	11	6	x
COc1ccc(/C=N/NC(=O)c2nc(Cl)c(Cl)c(N)c2Cl)cc1COc1ccc(F)cc1F	i	3	4	0	53*	53*	4
COc1ccc(-c2csc(N(CCCN(C)C)C(=O)c3ccccc3C)n2)cc1	i	-4	6	4	-5	-3	x
COc1ccc(NS(=O)(=O)c2ccc(O)c(NC(=O)c3cc4c(C)nn(-c5ccc(F)cc5)c4s3)c2)cc1	i	-1	13	6	47*	43	40
CCOc1cc(N2CCOCC2)c(OCC)cc1NC(=O)CN1C(=O)NC2(CCCCC2)C1=O	i	x	-1	1	2	x	x
CC(C)C[C@H]1CN([C@@H](Cc2ccc(O)cc2)CN2CCC[C@H]2CN2C(=O)C(=O)NC[C@@H]2Cc2ccccc2)C(=O)C(=O)N1CC1CCCCCC1	i	x	x	x	30*	x	35
CNc1ccc(Br)cc(C(=O)/C=C/c2ccc(Cl)cc2Cl)c1=O	i	2	11	-1	62*	45	14

Assay outcomes deposited in PubChem by several laboratories.
